Assays:
[1] = molecular target: T1, Adenosine receptor A1 (Rattus norvegicus) (UniProt P25099); experiment: Inhibition of [125I]-APNEA binding to adenosine A1 receptor of rat brain at 50 nM
T1 sequence (whole entry): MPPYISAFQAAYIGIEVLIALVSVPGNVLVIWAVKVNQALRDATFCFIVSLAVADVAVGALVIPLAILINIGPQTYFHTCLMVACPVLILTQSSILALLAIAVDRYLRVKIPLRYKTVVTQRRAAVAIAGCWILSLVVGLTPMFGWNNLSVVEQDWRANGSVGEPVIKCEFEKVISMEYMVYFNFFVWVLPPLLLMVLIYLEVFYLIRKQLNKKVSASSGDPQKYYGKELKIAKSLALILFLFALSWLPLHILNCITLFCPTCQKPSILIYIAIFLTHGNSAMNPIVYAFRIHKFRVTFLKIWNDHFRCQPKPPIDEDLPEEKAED
Summary of the method: (§1)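 Adenosine deaminase-treated rat cerebral cortex membranes were exposed to the ligand for 45 min at 37 °C. They were washed three times, held in buffer with 10⁻⁴ M IBMX for 18 h at 25 °C, washed and re-treated with deaminase. Residual sites were measured by 125I-APNEA saturation (0.1–2.5 nM) against untreated membranes carried through the same procedure.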

[2] = molecular target: Adenosine A2 receptor (Rattus norvegicus, UniProt P29276+P30543); experiment: Inhibition of [3H]N-ethyladenosine-5'-uronamide binding to Adenosine A2 receptor of rat striatal membrane
[3] = molecular target: T2, Adenosine receptor A1 (Rattus norvegicus, UniProt P25099); experiment: Affinity for adenosine A1 receptor using [3H]N6-(phenylisopropyl)adenosine (R)-[3H]-PIA as a radioligand in rat brain.; type: tissue-based
T2 sequence (P25099 whole entry): T1 sequence (whole entry)

[4] = molecular target: Adenosine receptors; A1 & A2 (Rattus norvegicus) (UniProt P29276+P25099+P30543); experiment: Selectivity ratio between Ki for adenosine A2 and A1 receptors; type: protein assay
[5] = molecular target: T3, Adenosine receptor A1 (Bos taurus, UniProt P28190); experiment: Affinity for Adenosine A1 receptor using [N6-[(3-[125I]-iodo-4-aminophenyl)ethyl]adenosine in calf brain; type: tissue-based
T3 sequence (P28190 whole entry): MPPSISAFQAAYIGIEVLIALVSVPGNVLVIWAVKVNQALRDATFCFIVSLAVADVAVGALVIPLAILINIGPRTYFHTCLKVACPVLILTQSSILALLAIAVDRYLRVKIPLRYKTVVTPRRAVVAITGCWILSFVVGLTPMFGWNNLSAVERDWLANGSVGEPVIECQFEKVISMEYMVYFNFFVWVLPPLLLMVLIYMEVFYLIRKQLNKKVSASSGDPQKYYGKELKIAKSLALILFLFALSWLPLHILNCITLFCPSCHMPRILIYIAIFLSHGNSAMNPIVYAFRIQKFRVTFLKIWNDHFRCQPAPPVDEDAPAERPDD
Summary of the method: (§2)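 Bovine cerebral cortex membranes were pretreated with adenosine deaminase (0.5 unit/mL, 20 min, 37 °C). Membranes (40 µg) were incubated with 125I-APNEA and competitor for 1 h at 37 °C. Separation was by dilution in cold Tris-HCl/MgCl2/EDTA buffer, pH 8.26, with 0.02% Chaps, then glass-filter filtration and gamma counting. Nonspecific binding was defined with 10⁻⁵ M (R)-PIA.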

[6] = molecular target: T2, Adenosine receptor A1; experiment: Affinity for adenosine A1 receptor using [3H]-N6 -(phenylisopropyl)-adenosine (R)-[3H]-PIA in rat brain.; type: tissue-based
Summary of the method: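 Rat cerebral cortex membranes were incubated with 1 nM (R)-[3H]PIA and a range of competitor concentrations. Each point was run in triplicate, in at least three separate experiments.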

[7] = molecular target: T1, Adenosine receptor A1 (Rattus norvegicus); experiment: Percentage inhibition of [125I]APNEA binding to adenosine A1 receptor from rat brain after 45 min incubation at 500 nM; summary of the method: as §1
[8] = molecular target: T1, Adenosine receptor A1 (Rattus norvegicus); experiment: Percentage inhibition of [125I]APNEA binding to Adenosine A1 receptor from rat brain after 45 min incubation at 10 nM
Summary of the method: (§3)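 Rat cerebral cortex membranes pretreated with adenosine deaminase (0.5 unit/mL, 20 min, 37 °C). Incubated with ligand at the stated concentration for 45 min at 37 °C, then washed three times in Tris/MgCl2/EDTA buffer pH 8.26 with 0.02% Chaps. Then 10⁻⁴ M IBMX for 18 h at 25 °C, washed twice and deaminase-treated again. Untreated membranes went through every step as controls.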

[9] = molecular target: T1, Adenosine receptor A1 (Rattus norvegicus); experiment: Percentage inhibition of [125I]APNEA binding to adenosine A1 receptor from rat brain after 45 min incubation at 10 nM; summary of the method: as §3
[10] = molecular target: T1, Adenosine receptor A1 (Rattus norvegicus); experiment: Percentage inhibition of [125I]APNEA binding to adenosine A1 receptor from rat brain after 45 min incubation at 1 nM
Summary of the method: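 Rat cerebral cortex membranes, pretreated with adenosine deaminase (0.5 unit/mL, 20 min, 37 °C), incubated with ligand 45 min at 37 °C. Washed three times in Tris/MgCl2/EDTA buffer pH 8.26 with 0.02% Chaps, then 10⁻⁴ M IBMX 18 h at 25 °C to strip reversible ligand. Washed, deaminase-treated again, then 125I-APNEA saturation binding (0.1–2.5 nM; nonspecific 10⁻⁵ M R-PIA). Inhibition is relative to untreated membranes carried through the same steps.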

[11] = molecular target: T3, Adenosine receptor A1; experiment: Affinity for Adenosine A1 receptor using [125I]APNEA in calf brain.; summary of the method: as §2

Row | Compound | inhibition [1] | Ki [3] | further results
1 | CCCn1c(=O)c2[nH]c(-c3ccc(OCC(=O)NCCN)cc3)nc2n(CCC)c1=O [XANTHINE AMINE CONGENER] | – | – | Ki [5]: 0.3 nM
2 | COc1ccc(NC(=S)NCCNC(=O)Cc2ccc(NC(=O)Cc3ccc(Nc4ncnc5c4ncn5C4O[C@H](CO)[C@@H](O)[C@H]4O)cc3)cc2)cc1 (stereo partly drawn) | – | – | Ki [6]: 8.52 nM
3 | O=C(Cc1ccc(NC(=O)Cc2ccc(Nc3ncnc4c3ncn4C3O[C@H](CO)[C@@H](O)[C@H]3O)cc2)cc1)NCCNC(=S)Nc1cccc(N=C=S)c1 (stereo partly drawn) | – | 0.867 nM | –
4 | O=C(Cc1ccc(Nc2ncnc3c2ncn3C2O[C@H](CO)[C@@H](O)[C@H]2O)cc1)Nc1ccc(CC(=O)ON2C(=O)CCC2=O)cc1 (stereo partly drawn) | 44% | 9.6 nM | –
5 | O=C(Cc1ccc(NC(=O)Cc2ccc(Nc3ncnc4c3ncn4C3O[C@H](CO)[C@@H](O)[C@H]3O)cc2)cc1)NCC/N=C(\S)Nc1ccc([N+](=O)[O-])cc1 (stereo partly drawn) | – | 1.97 nM | –
6 | Cc1ccc(NC(=S)NCCNC(=O)Cc2ccc(NC(=O)Cc3ccc(Nc4ncnc5c4ncn5C4O[C@H](CO)[C@@H](O)[C@H]4O)cc3)cc2)cc1 (stereo partly drawn) | – | 3.72 nM | –
7 | CCCn1c(=O)c2nc(-c3ccc(OCC(=O)NCCNC(=O)CCC(=O)ON4C(=O)CCC4=O)cc3)[nH]c2n(CCC)c1=O | – | – | inhibition [7]: 0%
8 | O=C(Cc1ccc(NC(=O)Cc2ccc(Nc3ncnc4c3ncn4C3O[C@H](CO)[C@@H](O)[C@H]3O)cc2)cc1)NCC/N=C(\S)Nc1ccc(N=C=S)cc1 (stereo partly drawn) | – | – | inhibition [8]: > 80%; inhibition [9]: > 80%; inhibition [10]: 39%; Ki [2]: 191 nM
9 | CCCn1c(=O)c2[nH]c(-c3ccc(OCC(=O)NCCNC(=O)c4ccc(CBr)cc4)cc3)nc2n(CCC)c1=O | – | – | Ki [11]: 10.1 nM
10 | CCCn1c(=O)c2nc(-c3ccc(OCC(=O)NCCNC(=O)CCSSc4ccccn4)cc3)[nH]c2n(CCC)c1=O | 3% | – | –
11 | O=C(Cc1ccc(NC(=O)Cc2ccc(Nc3ncnc4c3ncn4C3O[C@H](CO)[C@@H](O)[C@H]3O)cc2)cc1)NCCNC(=S)Nc1ccccc1F (stereo partly drawn) | – | 6.75 nM | –
12 | CCCn1c(=O)c2nc(-c3ccc(OCC(=O)NCCNC(=O)CCCCC(C)=O)cc3)[nH]c2n(CCC)c1=O | – | – | Ki [11]: 6.2 nM; inhibition [7]: 0%
13 | CCCn1c(=O)c2[nH]c(-c3ccc(OCC(=O)NCCNC(=O)CNC(=O)CCCN4C(=O)C=CC4=O)cc3)nc2n(CCC)c1=O | – | – | Ki [6]: 23.2 nM
14 | CCCn1c(=O)c2[nH]c(-c3ccc(OCC(=O)NCCNC(=S)Nc4ccc(C#N)cc4)cc3)nc2n(CCC)c1=O | – | 16.6 nM | –

The next lines start with results.

Row | inhibition [1] | Ki [3] | Compound | further results
15 | 32% | – | CCCn1c(=O)c2nc(-c3ccc(OCC(=O)NCCNC(=O)CCCCCCC(=O)ON4C(=O)CCC4=O)cc3)[nH]c2n(CCC)c1=O | Ki [2]: 207 nM
16 | – | 367 nM | CCCn1c(=O)c2nc(-c3ccc(OCC(=O)NCCN=C(S)Nc4ccc(S(=O)(=O)[O-])cc4)cc3)[nH]c2n(CCC)c1=O.[Na+] | Ki [2]: 1450 nM; Ratio [4]: 3.95
17 | 16% | – | CCCn1c(=O)c2nc(-c3ccc(OCC(=O)NCCNC(=O)CBr)cc3)[nH]c2n(CCC)c1=O | –
18 | 10% | – | CCCn1c(=O)c2nc(-c3ccc(OCC(=O)ON4C(=O)CCC4=O)cc3)[nH]c2n(CCC)c1=O | –
19 | 9% | – | CCCn1c(=O)c2nc(-c3ccc(OCC(=O)NCCNC(=O)CNC(=O)CCCN4C(=O)C=CC4=O)cc3)[nH]c2n(CCC)c1=O | –
20 | – | 15.5 nM | CCCn1c(=O)c2nc(-c3ccc(OCC(=O)NCCN=C(S)Nc4ccc(F)cc4)cc3)[nH]c2n(CCC)c1=O | –

— ChEMBL document CHEMBL1124458, “Electrophilic derivatives of purines as irreversible inhibitors of A1 adenosine receptors” (J Med Chem, 1989)
